Values after ≈ are worked out from the molar mass of the structure shown. Active and inactive are the calls of the source. The calls are words filed in the database; no cut-off is given here.
Legend:
[1] = system: Syncephalastrum racemosum; assay: Antimicrobial activity against Syncephalastrum racemosum at 1.25 ug/mL by agar diffusion method; assay type: functional; conditions: read-out: IZ
[2] = biological target: T1, DNA topoisomerase 1 (Homo sapiens) (UniProt P11387); assay: Inhibition of topoisomerase 1 relative to etoposide
T1 sequence (whole entry): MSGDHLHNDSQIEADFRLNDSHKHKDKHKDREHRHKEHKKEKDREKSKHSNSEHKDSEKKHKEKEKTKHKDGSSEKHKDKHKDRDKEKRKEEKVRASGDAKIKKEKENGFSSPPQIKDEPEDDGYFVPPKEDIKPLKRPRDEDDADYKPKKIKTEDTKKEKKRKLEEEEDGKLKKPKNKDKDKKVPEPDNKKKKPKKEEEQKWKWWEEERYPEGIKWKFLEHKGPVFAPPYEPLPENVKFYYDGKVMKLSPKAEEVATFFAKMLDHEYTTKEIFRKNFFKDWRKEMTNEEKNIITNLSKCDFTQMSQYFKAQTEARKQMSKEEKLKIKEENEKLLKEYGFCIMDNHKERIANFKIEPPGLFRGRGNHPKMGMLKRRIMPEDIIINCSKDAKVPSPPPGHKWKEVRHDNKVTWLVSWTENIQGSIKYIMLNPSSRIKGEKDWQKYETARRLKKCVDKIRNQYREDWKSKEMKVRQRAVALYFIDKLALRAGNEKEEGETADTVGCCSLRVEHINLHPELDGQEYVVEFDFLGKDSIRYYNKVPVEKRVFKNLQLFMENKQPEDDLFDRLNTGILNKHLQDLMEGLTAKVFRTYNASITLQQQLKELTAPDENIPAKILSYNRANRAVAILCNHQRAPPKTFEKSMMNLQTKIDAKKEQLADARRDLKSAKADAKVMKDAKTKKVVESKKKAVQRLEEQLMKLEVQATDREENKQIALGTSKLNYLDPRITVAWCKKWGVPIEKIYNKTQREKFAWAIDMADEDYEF

Escherichia coli [3] = assay: Antimicrobial activity against Escherichia coli at 5 ug/mL by agar diffusion method; assay type: functional; conditions: read-out: IZ
Escherichia coli [4] = assay: Antimicrobial activity against Escherichia coli at 2.5 ug/mL by agar diffusion method; assay type: functional; conditions: read-out: IZ
Pseudomonas aeruginosa [5] = assay: Antimicrobial activity against Pseudomonas aeruginosa at 1.25 ug/mL by agar diffusion method; assay type: functional; conditions: read-out: IZ
Penicillium italicum [6] = assay: Antimicrobial activity against Penicillium italicum by agar diffusion method; assay type: functional
Outline: (§1)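 Agar diffusion on plates against bacteria and fungi. MIC taken as the lowest concentration giving no visible growth on the plate.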

Penicillium italicum [7] = assay: Antimicrobial activity against Penicillium italicum at 1.25 ug/mL by agar diffusion method; assay type: functional; conditions: read-out: IZ
[8] = Antioxidant activity assessed as inhibition of peroxynitrite-mediated 3-nitrotyrosine formation by HPLC; assay type: functional
Outline: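 Tyrosine and peroxynitrite, each 100 µM, reacted with compound at 0–300 µM in 100 mM phosphate buffer pH 7.4 at 37 °C for 15 min. Peroxynitrite made from acidified H2O2 plus KNO2, quenched with NaOH, and kept on ice no longer than 30 min before use.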

[9] = system: Syncephalastrum racemosum; assay: Antimicrobial activity against Syncephalastrum racemosum by agar diffusion method; assay type: functional; outline: as §1
Penicillium italicum [10] = assay: Antimicrobial activity against Penicillium italicum at 2.5 ug/mL by agar diffusion method; assay type: functional; conditions: read-out: IZ
[11] = biological target: DNA topoisomerase 2-alpha (Mus musculus) (UniProt Q01320); assay: Inhibition of topoisomerase 2 from mouse P388 cells assessed as relaxation of pBR322 DNA by agarose gel electrophoresis relative to etoposide; assay type: cell-based
Outline: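 Topoisomerase II purified from P388 cells. One unit relaxes 0.125 µg supercoiled pBR322 DNA, incubated with or without inhibitor at 30 °C for 1 h in 50 mM Tris-HCl pH 8.0, 100 mM KCl, 10 mM MgCl2, 0.5 mM DTT, 1 mM ATP and 30 µg/ml BSA. Products run on 0.7% agarose in TBE, stained with ethidium bromide and imaged under UV.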

MC-38 = assay: Antitumor activity against mouse Colon 38 cells implanted in iv dosed C57BL/6 mouse administered as single dose; assay type: functional, organism-based
Outline: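 Female C57BL/6 mice, 6 weeks old, given about 30 mg Colon 38 tumor tissue s.c. in the flank. Randomized into groups of n = 5 when tumors reached about 300 mm3 (day 1). Compound in 5% glucose given as a single iv tail-vein dose on day 1; controls received 5% glucose. Tumor volume = (length × width²)/2 and body weight tracked.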

Bacillus subtilis [12] = assay: Antimicrobial activity against Bacillus subtilis by agar diffusion method; assay type: functional; outline: as §1
Candida albicans [13] = assay: Antimicrobial activity against Candida albicans by agar diffusion method; assay type: functional; outline: as §1
Escherichia coli [14] = assay: Antimicrobial activity against Escherichia coli by agar diffusion method; assay type: functional; outline: as §1
Staphylococcus aureus [15] = assay: Antimicrobial activity against Staphylococcus aureus at 5 ug/mL by agar diffusion method; assay type: functional; conditions: read-out: IZ
Measles morbillivirus = assay: Antiviral activity against Measles virus infected in intracranially dosed hamster assessed as inhibition of subacute sclerosing panencephalitis; assay type: functional
Outline: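 Hamsters under ether anesthesia injected intracranially, into the subarachnoid space at 2 mm depth, at 5, 10 and 20 mg/kg/day for 10 days. Four animals per group sacrificed on days 1–20. Brains homogenized in PBS and centrifuged, supernatant deproteinized with ethanol, then MIC in brain tissue determined by HPLC and bioassay.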

Bacillus subtilis [16] = assay: Antimicrobial activity against Bacillus subtilis at 5 ug/mL by agar diffusion method; assay type: functional; conditions: read-out: IZ
Aspergillus fumigatus [17] = assay: Antimicrobial activity against Aspergillus fumigatus at 2.5 ug/mL by agar diffusion method; assay type: functional; conditions: read-out: IZ
Candida albicans [18] = assay: Antimicrobial activity against Candida albicans at 2.5 ug/mL by agar diffusion method; assay type: functional; conditions: read-out: IZ
Escherichia coli [19] = assay: Antimicrobial activity against Escherichia coli at 1.25 ug/mL by agar diffusion method; assay type: functional; conditions: read-out: IZ
[20] = system: Syncephalastrum racemosum; assay: Antimicrobial activity against Syncephalastrum racemosum at 5 ug/mL by agar diffusion method; assay type: functional; conditions: read-out: IZ
Penicillium italicum [21] = assay: Antimicrobial activity against Penicillium italicum at 5 ug/mL by agar diffusion method; assay type: functional; conditions: read-out: IZ
[22] = system: Radical scavenging activity; assay: Antioxidant activity assessed as DPPH free radical scavenging activity by measuring reduction in DPPH absorbance by ELISA relative to untreated control; assay type: functional; design: concentration or dose not given beside the values
Outline: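 Test compounds dissolved in DMSO, ascorbic acid standard in water, both serially diluted. 10 µl sample added to 90 µl of 100 µM DPPH in methanol and kept in the dark at 37 °C for 30 min. Absorbance read at 515 nm. Blank is DMSO plus DPPH. % reduction = (A_B − A_A)/A_B × 100. Run in triplicate.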

[23] = system: Syncephalastrum racemosum; assay: Antimicrobial activity against Syncephalastrum racemosum at 2.5 ug/mL by agar diffusion method; assay type: functional; conditions: read-out: IZ
Staphylococcus aureus [24] = assay: Antimicrobial activity against Staphylococcus aureus at 1.25 ug/mL by agar diffusion method; assay type: functional; conditions: read-out: IZ
Pseudomonas aeruginosa [25] = assay: Antimicrobial activity against Pseudomonas aeruginosa at 5 ug/mL by agar diffusion method; assay type: functional; conditions: read-out: IZ
Aspergillus fumigatus [26] = assay: Antimicrobial activity against Aspergillus fumigatus at 5 ug/mL by agar diffusion method; assay type: functional; conditions: read-out: IZ
Candida albicans [27] = assay: Antimicrobial activity against Candida albicans at 1.25 ug/mL by agar diffusion method; assay type: functional; conditions: read-out: IZ
Pseudomonas aeruginosa [28] = assay: Antimicrobial activity against Pseudomonas aeruginosa at 2.5 ug/mL by agar diffusion method; assay type: functional; conditions: read-out: IZ
Staphylococcus aureus [29] = assay: Antimicrobial activity against Staphylococcus aureus by agar diffusion method; assay type: functional; outline: as §1
Bacillus subtilis [30] = assay: Antimicrobial activity against Bacillus subtilis at 1.25 ug/mL by agar diffusion method; assay type: functional; conditions: read-out: IZ
Staphylococcus aureus [31] = assay: Antimicrobial activity against Staphylococcus aureus at 2.5 ug/mL by agar diffusion method; assay type: functional; conditions: read-out: IZ
Aspergillus fumigatus [32] = assay: Antimicrobial activity against Aspergillus fumigatus at 1.25 ug/mL by agar diffusion method; assay type: functional; conditions: read-out: IZ
Aspergillus fumigatus [33] = assay: Antimicrobial activity against Aspergillus fumigatus by agar diffusion method; assay type: functional; outline: as §1
Hepatitis C virus = assay: Antiviral activity against HCV by cell based replicon assay; assay type: functional, Hepacivirus hominis
Outline: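 HCV replicon cells plated at 1×10^4 per well. Next day incubated at 37 °C with serially diluted compound in DMEM with 2% FBS and 0.5% DMSO. HCV RNA copy number measured by quantitative RT-PCR on total cellular RNA. Each point is the average of five replicates. Cytotoxicity measured by MTS in parallel.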

Candida albicans [34] = assay: Antimicrobial activity against Candida albicans at 5 ug/mL by agar diffusion method; assay type: functional; conditions: read-out: IZ
Bacillus subtilis [35] = assay: Antimicrobial activity against Bacillus subtilis at 2.5 ug/mL by agar diffusion method; assay type: functional; conditions: read-out: IZ

Sequence of DNA topoisomerase 2-alpha (Mus musculus) (Q01320 whole entry): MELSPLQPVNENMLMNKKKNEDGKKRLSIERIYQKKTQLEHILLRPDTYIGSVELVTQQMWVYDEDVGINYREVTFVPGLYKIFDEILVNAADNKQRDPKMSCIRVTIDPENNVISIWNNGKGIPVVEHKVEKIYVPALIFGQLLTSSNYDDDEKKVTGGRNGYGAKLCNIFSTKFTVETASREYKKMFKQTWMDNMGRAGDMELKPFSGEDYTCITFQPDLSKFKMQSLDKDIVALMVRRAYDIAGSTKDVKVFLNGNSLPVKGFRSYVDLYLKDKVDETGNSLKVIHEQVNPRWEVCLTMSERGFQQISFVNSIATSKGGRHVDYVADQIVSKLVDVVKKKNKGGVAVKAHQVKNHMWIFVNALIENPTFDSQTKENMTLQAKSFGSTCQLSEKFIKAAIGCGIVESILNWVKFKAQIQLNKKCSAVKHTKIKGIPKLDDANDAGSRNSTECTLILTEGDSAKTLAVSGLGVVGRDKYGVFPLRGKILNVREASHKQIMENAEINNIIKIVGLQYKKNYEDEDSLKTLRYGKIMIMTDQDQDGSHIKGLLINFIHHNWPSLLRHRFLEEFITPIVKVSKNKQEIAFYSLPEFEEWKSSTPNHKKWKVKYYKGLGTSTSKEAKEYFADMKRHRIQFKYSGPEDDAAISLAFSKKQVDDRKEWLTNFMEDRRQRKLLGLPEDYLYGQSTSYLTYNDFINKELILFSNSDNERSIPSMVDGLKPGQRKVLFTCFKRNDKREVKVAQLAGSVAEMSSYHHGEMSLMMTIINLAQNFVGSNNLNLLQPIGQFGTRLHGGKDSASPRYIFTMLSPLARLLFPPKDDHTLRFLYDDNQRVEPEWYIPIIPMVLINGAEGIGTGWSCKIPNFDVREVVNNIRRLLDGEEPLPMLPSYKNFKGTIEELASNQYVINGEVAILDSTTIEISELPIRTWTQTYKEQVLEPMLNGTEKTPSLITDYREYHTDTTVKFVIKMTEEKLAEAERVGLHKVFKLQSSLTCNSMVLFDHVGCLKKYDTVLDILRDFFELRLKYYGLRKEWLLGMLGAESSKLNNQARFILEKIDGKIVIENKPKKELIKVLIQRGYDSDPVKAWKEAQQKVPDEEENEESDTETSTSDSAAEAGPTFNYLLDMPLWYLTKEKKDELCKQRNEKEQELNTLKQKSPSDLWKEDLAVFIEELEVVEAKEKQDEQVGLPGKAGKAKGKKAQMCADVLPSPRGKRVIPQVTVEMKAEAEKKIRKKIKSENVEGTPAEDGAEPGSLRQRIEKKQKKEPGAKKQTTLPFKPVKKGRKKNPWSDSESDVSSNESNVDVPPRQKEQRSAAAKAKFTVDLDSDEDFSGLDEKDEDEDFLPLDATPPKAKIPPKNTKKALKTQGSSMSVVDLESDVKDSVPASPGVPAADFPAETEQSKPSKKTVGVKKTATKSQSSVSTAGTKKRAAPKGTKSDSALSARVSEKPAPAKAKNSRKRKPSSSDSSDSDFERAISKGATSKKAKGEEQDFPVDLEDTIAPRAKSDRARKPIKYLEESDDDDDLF

Question: Which zone of inhibition at 1.25 µg/mL [1] does the source give for `Cc1cccc(N/N=C2\CCCc3ccccc3C2=O)c1` here?
Answer: 8 mm

Question: What about the Ratio [2] of the same molecule?
Answer: 4.46

Question: And the zone of inhibition at 5 µg/mL (Escherichia coli [3])?
Answer: 12 mm

Question: What about the zone of inhibition at 2.5 µg/mL (Escherichia coli [4]) of the same molecule?
Answer: 6 mm

Question: What about the zone of inhibition at 1.25 µg/mL (Pseudomonas aeruginosa [5]) of the same molecule?
Answer: 0 mm

Question: What about the MIC (Penicillium italicum [6]) of the same molecule?
Answer: 1.25 µg/mL (≈ 4.49 µM)

Question: And the zone of inhibition at 1.25 µg/mL (Penicillium italicum [7])?
Answer: 3 mm

Question: What about the IC50 [8] of the same molecule?
Answer: 55.1 µM

Question: What about the MIC [9] of the same molecule?
Answer: 0.313 µg/mL (≈ 1.12 µM)

Question: And the zone of inhibition at 2.5 µg/mL (Penicillium italicum [10])?
Answer: 6 mm

Question: What about the Ratio [11] of the same molecule?
Answer: 4.66

Question: And the Activity (MC-38)?
Answer: Active

Question: And the MIC (Bacillus subtilis [12])?
Answer: 0.313 µg/mL (≈ 1.12 µM)

Question: What about the MIC (Candida albicans [13]) of the same molecule?
Answer: 1.25 µg/mL (≈ 4.49 µM)

Question: And the MIC (Escherichia coli [14])?
Answer: 2.5 µg/mL (≈ 8.98 µM)

Question: What about the zone of inhibition at 5 µg/mL (Staphylococcus aureus [15]) of the same molecule?
Answer: 12 mm

Question: What about the MIC (Measles morbillivirus) of the same molecule?
Answer: 6.01 µg/mL (≈ 21.6 µM)

Question: What about the zone of inhibition at 5 µg/mL (Bacillus subtilis [16]) of the same molecule?
Answer: 15 mm

Question: And the zone of inhibition at 2.5 µg/mL (Aspergillus fumigatus [17])?
Answer: 14 mm

Question: And the zone of inhibition at 2.5 µg/mL (Candida albicans [18])?
Answer: 6 mm

Question: And the zone of inhibition at 1.25 µg/mL (Escherichia coli [19])?
Answer: 0 mm

Question: What about the zone of inhibition at 5 µg/mL [20] of the same molecule?
Answer: 19 mm

Question: And the zone of inhibition at 5 µg/mL (Penicillium italicum [21])?
Answer: 14 mm

Question: What about the Activity [22] of the same molecule?
Answer: 83.1%

Question: What about the zone of inhibition at 2.5 µg/mL [23] of the same molecule?
Answer: 12 mm

Question: What about the zone of inhibition at 1.25 µg/mL (Staphylococcus aureus [24]) of the same molecule?
Answer: 5 mm

Question: What about the zone of inhibition at 5 µg/mL (Pseudomonas aeruginosa [25]) of the same molecule?
Answer: 0 mm

Question: What about the zone of inhibition at 5 µg/mL (Aspergillus fumigatus [26]) of the same molecule?
Answer: 22 mm

Question: What about the zone of inhibition at 1.25 µg/mL (Candida albicans [27]) of the same molecule?
Answer: 2 mm

Question: What about the zone of inhibition at 2.5 µg/mL (Pseudomonas aeruginosa [28]) of the same molecule?
Answer: 0 mm

Question: What about the MIC (Staphylococcus aureus [29]) of the same molecule?
Answer: 0.625 µg/mL (≈ 2.25 µM)

Question: What about the zone of inhibition at 1.25 µg/mL (Bacillus subtilis [30]) of the same molecule?
Answer: 8 mm

Question: And the zone of inhibition at 2.5 µg/mL (Staphylococcus aureus [31])?
Answer: 8 mm

Question: What about the zone of inhibition at 1.25 µg/mL (Aspergillus fumigatus [32]) of the same molecule?
Answer: 9 mm

Question: What about the MIC (Aspergillus fumigatus [33]) of the same molecule?
Answer: 0.313 µg/mL (≈ 1.12 µM)

Question: And the MIC (Hepatitis C virus)?
Answer: 1.02 µg/mL (≈ 3.67 µM)

Question: What about the zone of inhibition at 5 µg/mL (Candida albicans [34]) of the same molecule?
Answer: 9 mm

Question: What about the zone of inhibition at 2.5 µg/mL (Bacillus subtilis [35]) of the same molecule?
Answer: 10 mm

Reference: ChEMBL document CHEMBL1152689, “Synthesis, tautomerism, and antimicrobial, anti-HCV, anti-SSPE, antioxidant, and antitumor activities of arylazobenzosuberones” (Bioorg Med Chem, 2009)
